Runt-SMMHC FRET: inhibitors of RUNX1 Runt–CBFb-SMMHC binding, primary screen, biochemical, FRET, Cerulean-Runt, Venus-CBFb-SMMHC, uHTS; Cerulean-Runt/Venus-CBFb-SMMHC FRET ratio 530/480, 1 h; inhibition, % at 20 µM; 220,000 tested, 0.74% active; AID 1434, 2008;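 active = mean inhibition across duplicate retests at 20 µM reaching about 50%, limit read from the data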;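 note: inhibitors lower the FRET ratio by blocking Runt binding to CBFb-SMMHC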
Target sequence (Q01196 whole entry, looked up): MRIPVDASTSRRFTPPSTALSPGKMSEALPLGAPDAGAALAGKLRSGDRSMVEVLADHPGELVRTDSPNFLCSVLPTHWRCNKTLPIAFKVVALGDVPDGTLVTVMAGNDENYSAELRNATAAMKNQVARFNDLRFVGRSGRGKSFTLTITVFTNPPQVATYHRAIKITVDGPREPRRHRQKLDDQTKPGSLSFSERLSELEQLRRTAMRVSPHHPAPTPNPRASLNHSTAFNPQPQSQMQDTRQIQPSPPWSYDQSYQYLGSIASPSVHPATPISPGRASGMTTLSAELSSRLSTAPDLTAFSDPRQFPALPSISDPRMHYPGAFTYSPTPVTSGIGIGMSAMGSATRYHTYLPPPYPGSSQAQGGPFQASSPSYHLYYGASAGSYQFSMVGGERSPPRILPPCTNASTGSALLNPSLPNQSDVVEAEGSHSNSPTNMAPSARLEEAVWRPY
Target sequence (Q13951 whole entry, looked up): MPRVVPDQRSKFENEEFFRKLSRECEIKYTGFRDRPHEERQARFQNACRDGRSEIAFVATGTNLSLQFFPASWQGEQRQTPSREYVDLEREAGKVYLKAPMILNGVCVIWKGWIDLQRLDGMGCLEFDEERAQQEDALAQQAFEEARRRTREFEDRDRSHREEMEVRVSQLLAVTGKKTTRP
Runt-CBFb FRET: inhibitors of RUNX1 Runt–CBFb binding, primary screen, biochemical, FRET, Cerulean-Runt, Venus-CBFb, uHTS | Cerulean-Runt/Venus-CBFb FRET ratio 530/480, 1 h | inhibition, % at 20 µM | 220,000 tested, 0.46% active;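 active = inhibition over about 50% at 20 µM in the single-dose screen, limit read from the data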
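test system = Cerulean-Runt domain fusion protein, energy donor | probe or stimulus = Venus-CBFb binding partner, 100 nM | incubation = two 1 h room-temperature incubations shielded from light | detection = fluorescence energy transfer, 422 nm excitation, 530/480 nm emission | measure = loss of energy transfer signal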
RanGTP-Imp inh: inhibitors of RanGTP-importin-beta interaction, primary screen, biochemical, FRET, CFP-Ran, YFP-importin-beta, homogeneous. inhibition, % (concentration not given with the values). Ran GTPase (GTP-bound) - importin-beta complex. AID 2216, 2009. 300,000 tested, 1.1% active. cell-free CFP-Ran/YFP-importin-beta FRET ratio;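 active = more than half of the replicate wells show a fall in the fluorescence ratio signal beyond about 16%, limit read from the data, passing the limit was not always enough; inconclusive = exactly half of the replicate wells pass the set limit; inactive = fewer than half of replicates pass the limit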
Hck-Nef inh: inhibitors of Nef-activated human Hck kinase, primary screen, biochemical, Z-Lyte FRET, 384-well, Hck-YEEI | Tyrosine-protein kinase HCK (Homo sapiens), P08631 | Recombinant Hck-YEEI plus Nef, Z-Lyte FRET kinase assay | inhibition, % at 20 µM | 220,000 tested, 0.68% active;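 active = Hck-Nef kinase inhibition above about 50%, limit read from the data; inactive = inhibition below that limit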
p97 inhibitor: inhibitors of human p97 ATPase, primary screen, biochemical. recombinant p97 ATPase, Kinase-Glo ATP luminescence, 3 h. inhibition, % at 8 µM. 220,000 tested, 0.42% active. AID 1481, 2009; in the data active = inhibition above about 15%
Tb hexokinase: Trypanosoma brucei hexokinase 1 inhibitors, primary screen, biochemical, G6PDH-coupled NADH absorbance, MLSCN library | hexokinase 1 [Trypanosoma brucei] | recombinant TbHK1, G6PDH-coupled NADH A340 | inhibition, % at 10 µM | 220,000 tested, 0.11% active;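 active = inhibition of 50% or more in the single-dose primary screen; inactive = inhibition below 50%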
Numbers stand for hits; – = inactive; ? = inconclusive; · = not tested or not shown. This is a sample that favours compounds with a hit; in the whole collection about 2.1% have one here.

SMILES	Runt-SMMHC FRET	Runt-CBFb FRET	RanGTP-Imp inh	Hck-Nef inh	p97 inhibitor	Tb hexokinase
Cc1nnc(Sc2c(N)n(C)c(=O)[nH]c2=O)s1	–	–	19	–	–	–
Cc1ccc(-n2c(C)nc3c(cnn3-c3ccc(C)c(C)c3)c2=O)cc1C	–	–	30.1	–	–	–
O=c1cc(CN2CCOCC2)c2cc(Cl)c(O)cc2o1	·	·	73	·	·	·
CCNC(=O)/C(C#N)=C/c1c(N2CCN(c3cccc(Cl)c3)CC2)nc2c(C)cccn2c1=O	·	·	–	·	·	·
CCC(=O)Nc1nc(-c2ccc3c(c2)OCCO3)cs1	–	–	–	–	–	–
COc1ccc(C(=O)c2sc3nc(-c4ccccc4)ccc3c2N)cc1	–	–	·	–	–	–
O=C(O)C(Cc1ccccc1)N1C(=O)/C(=C/c2cccc3ccccc23)SC1=S (stereo unspecified)	–	–	·	63.2	–	–
COc1ccc(-c2ccc(-c3noc(-c4ccccc4OC)n3)c(OC)n2)cc1	–	–	35	–	–	–
CCOc1cc(/C=N/NC(=O)C(N)=O)cc(Br)c1O	–	–	–	–	–	–
CC(C)(C)C1CCc2c(sc3c2C(=O)NC(c2ccco2)N3)C1 (stereo unspecified)	–	–	–	–	–	–
Cc1ccc(C(=O)N(CC#N)CC#N)cc1C	–	–	–	–	–	–
Oc1ccc(C2=NN(c3ccccc3)C(c3ccc(F)cc3)C2)cc1 (stereo unspecified)	·	·	–	·	·	·
Cc1cc(-c2csc(NCc3ccccc3)n2)c(C)n1C	–	–	·	65	–	–
CCN(CC)c1ccc2c(c1)oc(=O)c1c(Cl)cc(=O)oc12	62	–	67	–	–	–
N#C/C(=C\c1cccnc1)c1nc2c(s1)CCCC2	–	–	–	–	–	–
COC(=O)C1=CN(Cc2cccs2)C=C(C(=O)OC)C1c1cccc(O)c1	133.2	98.5	–	–	–	–
C/C(=C1/SC(N2CCCC2)=NC1=O)c1ccc(Br)cc1	–	–	–	–	–	–
COc1cccc(CCC(=O)N2CCC(n3nccc3NC(=O)CC(C)C)CC2)c1	·	·	–	·	·	·
CC(NC(=O)[C@H](C)NC(=O)[C@@H]1CSC2c3ccccc3C(=O)N21)c1ccccc1 (stereo partly specified)	·	·	–	·	·	·
Cc1cc(N)c2ccccc2n1	–	–	–	–	–	–
Cc1cccn2c(=O)c(/C=C(\C#N)C(=O)NCc3ccco3)c(N3CCCCCC3)nc12	–	97	–	–	–	–
O=C(CC1C(=O)NCCN1Cc1c(F)cccc1Cl)NCCCOc1cccnc1 (stereo unspecified)	·	·	–	·	·	·
CCCCC1OC23CCCCC2C(C#N)(C#N)C1(C#N)C(=N)O3 (stereo unspecified)	–	–	52.6	–	–	–
O=C1C2C3CCC(O3)C2C(=O)N1c1cccc(O)c1 (stereo unspecified)	·	·	33	·	·	·
COc1cccc(CN2C(=O)c3cccc(N)c3C2=O)c1	73	–	?	–	–	–
SMILES	Runt-SMMHC FRET	Runt-CBFb FRET	RanGTP-Imp inh	Hck-Nef inh	p97 inhibitor	Tb hexokinase
c1ccc(CNc2ncnc3nc[nH]c23)nc1	–	–	–	–	–	–
CCCCS/C(N)=N/N=C/c1cc(C)ccc1O	–	–	–	–	–	–
Oc1ccc(Nc2nc(N3CCCC3)c3ccccc3n2)cc1	71	–	–	–	–	–
O=S(=O)(Cc1ccccc1)N1CCN(Cc2ccc3c(c2)OCO3)CC1	–	–	159	–	–	–
CCO[C@@H]1OC(C(=O)NCc2ccccc2)=C[C@H](c2cn(C(C)=O)c3ccccc23)[C@H]1CCCO	–	–	–	–	–	–
CCCCC(=O)Nc1sc2c(c1-c1nc3ccccc3s1)CCN(C(C)=O)C2	–	–	·	66	–	–
Cc1cccc(N2NC(=O)/C(=C/c3ccc(-c4ccc(Cl)c(C(=O)O)c4)o3)C2=O)c1	–	–	–	–	–	–
CC(=O)Nc1cccc(NC(=O)c2cc(-c3cccnc3)nc3ccc(Br)cc23)c1	–	–	–	–	–	–
O=C(C[n+]1ccc2ccccc2c1)c1cccc2ccccc12	–	–	–	–	–	–
CN(C)[C@@H]1C(=O)C(C(=O)NCN2CCCC2)=C(O)[C@@]2(O)C(=O)C3=C(O)c4c(O)cccc4[C@@](C)(O)C3CC12 (stereo partly specified)	–	–	·	–	23	–
COc1ccc(-c2csc(NC(=O)C3CCN(C(=O)c4ccc(F)cc4)CC3)n2)cc1OC	·	·	–	·	·	·
O=C(c1ccc(Cl)cc1)N1CCN(c2ccc(F)cc2)CC1	72	–	–	–	–	–
Cc1cccn2c(=O)c3cc(C(=O)NC4CCCC4)c(=N)n(CCCN4CCOCC4)c3nc12	·	·	175.0	·	·	·
CCSc1n[nH]c2nc3c(c(=O)n12)C1(CCCC1)Cc1ccccc1-3	62	–	–	–	–	–
COc1ccc(CCn2c(=N)c(C(=O)NCc3ccco3)cc3c(=O)n4ccccc4nc32)cc1	–	87.4	21.9	–	–	–
COc1cc(C2Nc3ccccc3NC3=C2C(=O)CC(c2ccc(OC)c(OC)c2)C3)ccc1O (stereo unspecified)	55.7	–	–	–	–	–
CC(C)OC(=O)CSc1nnc2n1C(C)(C)Cc1ccccc1-2	132	121	–	–	–	–
COc1ccc([C@@H]2[C@@H]3C(=O)N(C(C)(C)C)C(=O)[C@@H]3[C@]3(Cc4ccc(Cl)cc4)C(=O)N(c4ccc(C)cc4)C(=O)N23)cc1	·	·	–	·	·	·
CC(C)(C)c1ccc(-n2ncc3c2CCCC3NC(=O)C2(C(N)=O)CC2)cc1 (stereo unspecified)	·	·	–	·	·	·
O=C(O)COc1ccc2c(c1)O/C(=C\c1cccs1)C2=O	56	–	–	–	–	–
COc1ccc(-c2ccc(-c3noc(-c4ccccc4C)n3)c(OC)n2)cc1	–	–	23	–	–	–
Cc1cccc(C(=O)NC(=S)NCc2cccnc2)c1	–	–	–	–	–	–
